Assay [1] in a line: SK-BR-3 cell growth inhibitors, pilot screen, 24 h, human (AID 572).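 Further: compound exposure lasted between 18 and 24 h rather than exactly 24 h; 100% = carrier-treated control wells.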 The note with it: SK-BR-3 viability, CellTiter-Glo luminescence, at 10 µM, stronger effect = lower value.
The nature of assay [2]: HUVEC growth inhibition – cell-based, human, primary screen (AID 575;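 active means viability at or below 30% in both replicate assays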;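 further: 100% = median of untreated cell wells with 0.1% DMSO on each plate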). The note with it: HUVEC proliferation, CellTiter-Glo luminescence, 72 h; at 10 µM; stronger effect = lower value. An outline of the steps: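 Test system: primary human umbilical vein endothelial cells; medium: endothelial basal medium with 2% FBS plus growth supplements; dosing: 10 µM compound only; times: 72 h treatment at 37 °C; signal: CTG luminescence; read-out: % viability relative to median vehicle-well signal on each plate; control set: vehicle and MePR control wells; plate: 384-well, collagen-coated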

Assay [3] in a line: growth inhibitors of H69AR lung tumor, primary screen, human, duplicate replicates (AID 580;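 active means viability at or under a set limit in both replicates, limit being median viability minus 3 SD, cut at about 48% in these data, passing the limit was not always enough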;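 further: 100% = mean luminescence of untreated wells and 0% = no signal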). The note with it: H69AR lung tumor cells viability, ATP luminescence, 72 h; at 10 µM; stronger effect = lower value.
The nature of assay [4]: reversal of MRP1-mediated doxorubicin resistance, pilot screen, H69AR cells, doxorubicin co-treatment (AID 601;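 active means viability loss from added drug above about 55%, and viability with drug at most 40%, in both replicates, limit read from the data, passing the limit was not always enough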). The note with it: CellTiter-Glo, 72 h, at 10 µM; for differential viability (reversal): stronger effect = higher value.
Assay [5] is described as follows: 384-well plate pilot, post-Golgi transport modulator project, inhibition of yeast transport mutant growth (AID 636; in the data active means inhibition above about 31%). The note with it: absorbance 615 nm, about 18 h, stronger effect = higher value.
A short description of assay [6]: growth suppression of yeast trafficking mutant, preliminary HTS, modulators of trafficking downstream of Golgi apparatus project, 1536-format plate, OD 615 nm (AID 637; in the data active means inhibition above about 30%). The note with it: yeast transport mutant growth, absorbance 615 nm, 18 h; stronger effect = higher value.
[7] abbreviates: H69AR cells + 2 uM doxorubicin, measured here: viability with 2 uM doxorubicin, stronger effect = lower value.
[8] abbreviates: H69AR cells, compound alone cytotoxicity.

The source made the active and inactive calls.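 How the source made its calls, unless noted: active means viability at or below 10% of carrier control in both of two separate runs; inconclusive means viability at or below 10% in only one of the two runs; inactive means the rest.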

Regarding `O=C(Nc1ccc(N2CCOCC2)cc1)Nc1ccc2nc(-c3ccco3)c(-c3ccco3)nc2c1`, the viability in assay [1] is 71.5% (inactive); in assay [2], 16.6% (active); in assay [3], 13.5% (active); in assay [4] (setting [7]), 21.6%; in assay [4] (setting [8]), 13.5%. Further, the differential viability (reversal) in assay [4] (H69AR cells + 2 uM doxorubicin) is -8.11% (inactive). Further, the inhibition is -7.73% (inactive) in assay [5] and -1.45% (inactive) in assay [6].
As for `O=C(COC(=O)c1cc(S(=O)(=O)N2CCOCC2)cs1)c1ccccc1`, the viability was 115% (inactive) in assay [1]; 93.3% (inactive) in assay [2]; 99.9% (inactive) in assay [3]; 83.5% in assay [4] (setting [7]); 99.9% in assay [4] (setting [8]). Moreover, the differential viability (reversal) in assay [4] (H69AR cells + 2 uM doxorubicin) is 16.3% (inactive). In addition, the inhibition in assay [5] is -3.64% (inactive); in assay [6] it was -1.97% (inactive).
Take `CN(C)c1nc(N(C)C)nc(N(C)C)n1`: the viability is 95% (inactive) in assay [1]; 106% (inactive) in assay [2]; 96.8% (inactive) in assay [3]; 99.6% in assay [4] (setting [7]); 96.8% in assay [4] (setting [8]). The differential viability (reversal) in assay [4] (H69AR cells + 2 uM doxorubicin) was -2.79% (inactive). In addition, the inhibition in assay [5] is -1.69% (inactive); in assay [6], -2.67% (inactive).
As to `CCOC(=O)C(C)C1(O)c2ccccc2-c2ncccc21` (stereo not drawn), the viability in assay [1] was 91% (inactive); in assay [2] it was 98.6% (inactive); in assay [3] it was 102% (inactive); in assay [4] (setting [7]), 88.6%; in assay [4] (setting [8]), 102%. Also, in assay [4] (H69AR cells + 2 uM doxorubicin), the differential viability (reversal) is 13% (inactive). Further, the inhibition in assay [5] was -5.81% (inactive); in assay [6], 1.27% (inactive).
Take `N#Cc1c(-c2ccc3c(c2)OCO3)csc1N`: the viability in assay [1] was 96% (inactive); in assay [2], 83.9% (inactive); in assay [3] it was 95.2% (inactive); in assay [4] (setting [7]) it was 93.7%; in assay [4] (setting [8]), 95.2%. For the same compound, the differential viability (reversal) in assay [4] (H69AR cells + 2 uM doxorubicin) is 1.51% (inactive). For the same compound, the inhibition in assay [5] is 3.29% (inactive); in assay [6], 4.73% (inactive).
Regarding `C=CCn1c(SCC(=O)C(C)(C)C)nnc1-c1ccccn1`, the viability was 88% (inactive) in assay [1]; 94.4% (inactive) in assay [2]; 92.2% (inactive) in assay [3]; 92.6% in assay [4] (setting [7]); 92.2% in assay [4] (setting [8]). Also, the differential viability (reversal) in assay [4] (H69AR cells + 2 uM doxorubicin) was -0.455% (inactive). The inhibition was -7.57% (inactive) in assay [5] and -3.64% (inactive) in assay [6].
For `CCOC(=O)C1(CC)NC(c2cccc(F)c2)C2C(=O)N(CC)C(=O)C21` (stereo not drawn), the viability was 104% (inactive) in assay [1]; 96.1% (inactive) in assay [2]; 97.6% (inactive) in assay [3]; 92.6% in assay [4] (setting [7]); 97.6% in assay [4] (setting [8]). Also, the differential viability (reversal) in assay [4] (H69AR cells + 2 uM doxorubicin) was 5.01% (inactive). The results for the inhibition in assay [5] and in assay [6] were -3.29% (inactive) and 3.06% (inactive), respectively.
On to `COC(=O)CSc1nnc(CSc2nc(C)cc(C)n2)n1Cc1ccco1`, for which the viability was 81% (inactive) in assay [1]; 104% (inactive) in assay [2]; 99.8% (inactive) in assay [3]; 75.5% in assay [4] (setting [7]); 99.8% in assay [4] (setting [8]). In assay [4] (H69AR cells + 2 uM doxorubicin), the differential viability (reversal) was 24.3% (inactive). In addition, the inhibition in assay [5] is -4.53% (inactive); in assay [6], -7.27% (inactive).
As for `CCC1CCCCN1S(=O)(=O)c1ccc(C(=O)Nc2nnc(-c3ccccc3Cl)o2)cc1` (stereo not drawn), the viability in assay [1] was 74% (inactive); in assay [2], 13.5% (active); in assay [3] it was 20.1% (active); in assay [4] (setting [7]), 41.8%; in assay [4] (setting [8]), 20.1%. For the same compound, the differential viability (reversal) in assay [4] (H69AR cells + 2 uM doxorubicin) was -21.7% (inactive). Moreover, the results for the inhibition in assay [5] and in assay [6] were -0.13% (inactive) and 11.6% (inactive), respectively.
In the case of `CC1CCCC(C)N1C(=O)CSc1nnc(-c2cccs2)o1` (stereo not drawn), the viability is 92% (inactive) in assay [1]; 106% (inactive) in assay [2]; 95.1% (inactive) in assay [3]; 96.8% in assay [4] (setting [7]); 95.1% in assay [4] (setting [8]). Also, the differential viability (reversal) in assay [4] (H69AR cells + 2 uM doxorubicin) is -1.69% (inactive). The figures for the inhibition in assay [5] and in assay [6] were 0.54% (inactive) and -3.09% (inactive), respectively.
Regarding `CCOC(=O)C1=C(c2ccccc2)N2CCS(=O)(=O)N=C2S1`, the viability in assay [1] was 92% (inactive); in assay [2], 96.9% (inactive); in assay [3], 90.2% (inactive); in assay [4] (setting [7]) it was 83.7%; in assay [4] (setting [8]), 90.2%. For the same compound, the differential viability (reversal) in assay [4] (H69AR cells + 2 uM doxorubicin) was 6.51% (inactive). The inhibition is -2.13% (inactive) in assay [5] and 0% (inactive) in assay [6].
